Assay results reported in publication PMC10150721 (Journal of Medicinal Chemistry, 2023).

Tests used:
class-IIa HDAC = assay type: cell-based; settings: HT-29 cells
How it was run: (§1)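 HT-29 cells were grown in DMEM with 10% FBS at 37 °C and 5% CO2, then trypsinised and washed into RPMI without phenol red containing 0.1% FBS. They were seeded at 200 000 cells/well overnight. Substrate was 100 μM Boc-Lys-TFA for class-IIa or 200 μM Boc-Lys-Ac for class-I/IIb, incubated 3 h at 37 °C. Trypsin developer with tween 80 then lysed the cells over 1 h; fluorescence read at ex 360/em 460 nm.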

class-I/IIb HDAC = assay type: cell-based; settings: HT-29 cells
How it was run: as §1

[1] = screened at 1.0 and 10.0 µM side-by-side with SAHA and NT160

- IC50 (class-IIa HDAC; read-out: IC50, class-IIa HDAC): > 10 µM
- IC50 (class-I/IIb HDAC; read-out: IC50, class-I/IIb HDAC): > 10 µM
SMILES: O=C(O)c1ccc(-c2noc(C(F)(F)F)n2)cc1 [compound 1, 4-(5-(trifluoromethyl)-1,2,4-oxadiazol-3-yl)benzoic acid]
- Inhibition of class-IIa HDAC activity (class-IIa HDAC; [1]): ~10%
- Inhibition of class-I, class-IIb HDAC activities (class-I/IIb HDAC; [1]): ~10%
